From PubChem
Compounds with a hit are over-represented: about 4.9% of the library has one in this group of screens.
STAT3 inh: STAT3 signaling inhibition; U3A cells, IL-6 STAT3-luciferase reporter, luminescence; host cell line lacks STAT1; inhibition, % at 5.5 µM; hit rate 0.89% among 190,000; AID 862;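 active = inhibition above the mean inhibition across all screened compounds plus 3 SD, cut at about 44% in these data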;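 note: 0% = DMSO only wells and 100% = 100 µM nifuroxazide control wells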
STAT1 inh: reduces IFN-gamma driven STAT1 reporter signal | NIH 3T3 STAT1-luciferase reporter, luminescence | inhibition, % at 5.5 µM | hit rate 0.35% among 200,000 | AID 920;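 active = inhibition above a set limit, the mean inhibition across all tested compounds plus 3 SD, cut at about 34% in these data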;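 note: 0% = IFN-gamma with DMSO and 100% = IFN-gamma with 300 µM nifuroxazide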
STAT1 act-1: activators of IFN-gamma induced STAT1 signaling | NIH 3T3 STAT1-luciferase reporter, luminescence; 100% = IFN-gamma alone, no compound | activation (% of control), % at 5.5 µM | hit rate 2.6% among 200,000 | AID 932;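 active = activation above the screen-wide mean activation plus 3 SD, cut at about 130% in these data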;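 note: raw ratio to IFN-gamma control signal so 100% means no change and 0% no light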
STAT3 act-1: activators of IL-6 induced STAT3 signaling | U3A cells, IL-6 STAT3-luciferase reporter, luminescence; 100% = signal with IL-6 EC80 alone | activation (% of control), % at 5.6 µM | hit rate 0.91% among 190,000 | AID 871;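 active = activation above the screen-wide mean of compound activation plus 3 SD, cut at about 130% in these data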;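 note: 0% = background luminescence of wells with medium and substrate only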
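Material: human STAT1-deficient U3A cells with stable STAT3-luciferase reporter / Probe or stimulus: IL-6 stimulus at 33 ng/mL final / Schedule: 1 h compound pre-exposure, 6 h IL-6 stimulation, 37 °C / Technique: luminescence / Read-out basis: percent of IL-6-only median luminescence / Control set: IL-6-only high control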
NF-kB expr up: raises NF-kB expression in human neuronal cells | NF-kB reporter expression; hits give high values | fold change at 12.5 µM | hit rate 1.6% among 190,000 | AID 1239; in the data active = fold change above about 3.3
APP 5'UTR act: APP 5'UTR luciferase reporter activation; SH-SY5Y APP 5'UTR luciferase reporter, luminescence; zero percent = DMSO vehicle wells; hit rate 1% among 190,000; activation, % at 2 µM;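 active = activation above a set limit, based on mean plus 3 SD of controls, cut at about 140% in these data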
STAT3 act-2: confirmation of STAT3 signaling activators; shares compounds with STAT3 act-1; hit rate 64% among 1,200; AID 1267; potentiation (% of control), % at 5.7 µM; U3A STAT3-luciferase reporter, IL-6 potentiation, luminescence; U3A cells lack STAT1; 100 means same as IL-6 alone;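 active = percent activation of the STAT3 luciferase reporter above a set limit taken from the earlier primary screen, cut at about 130% in these data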;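 note: 0% = background signal of medium plus substrate and 100% = median of IL-6 with DMSO wells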
NFkB act STAT3ct: counter-screen for STAT3 activators: NF-kappaB activation; shares compounds with STAT3 act-1; human cells, NF-kappaB reporter activation; activation (% of control), % at 5.7 µM; hit rate 11% among 1,200; AID 1309; in the data active = activation above about 120%;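 note: reporter induced by TNF-alpha stimulation; 100% = median of stimulated DMSO wells and 0% = no signal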
STAT1 act-2: activates STAT1, counter-screen to STAT3 activators; shares compounds with STAT3 act-1; NIH 3T3 STAT1-luciferase reporter, IFN-gamma, luminescence; activation (% of control), % at 5.7 µM; hit rate 13% among 1,200;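 active = activation above the solvent-only control well mean plus 3 SD, set per screening run, cut at about 120% in these data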;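 note: 100% = IFN-gamma with DMSO median signal so 100% means no change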
* marks the source's active call; other numbers are inactive results; / = no result given.

SMILES	STAT3 inh	STAT1 inh	STAT1 act-1	STAT3 act-1	NF-kB expr up	APP 5'UTR act	STAT3 act-2	NFkB act STAT3ct	STAT1 act-2
COc1cc2c(cc1OC)CN(C(=S)NC(=O)c1ccccc1)CC2	5	0	98	98	1.1	-1	/	/	/
CCOC(=O)c1[nH]c2ccccc2c1NC(=O)Nc1ccc(OC)cc1	-34	13	87	141*	1.1	6	143*	107	96
C=CCn1c(SCC(=O)NC23CC4CC(CC(C4)C2)C3)nc2cc(C(=O)O)ccc2c1=O	-4	6	96	108	1.2	-5	/	/	/
COCCn1c(SCc2nc3ccccc3s2)nc2ccccc21	-47	-30	127	147*	1.3	71	146*	122*	140*
CCN(CC)CCn1c(NC(=O)c2ccc(C(F)(F)F)cc2)nc2ccccc21	-5	-9	106	107	1.1	-9	/	/	/
CC(C)c1nnc(SCC(=O)N2CCc3ccccc32)n1N	6	4	96	97	1.3	-6	/	/	/
CC(=O)n1cc(Nc2ccccc2C(=O)O)c2ccccc21	-60	14	88	156*	1	7	162*	108	111
CC1=NN(c2ccc(Br)cc2)C(=O)/C1=C/c1cccs1	-94	15	87	181*	1.5	1	155*	99	91
COc1cccc(CN(C)CC(=O)Nc2ccccc2C(C)C)c1	-1	3	96	108	1.1	-7	/	/	/
Cc1ccccc1-c1cc2c(nn1)-c1ccccc1C2=O	-53	13	88	145*	0.96	17	141*	101	96
CC1(C)CC(=O)C2=C(C1)Nc1ccccc1NC2c1cccnc1 (stereo not drawn)	/	/	/	/	1.2	/	/	/	/
COc1ccc(NC(=O)N2CCn3c2nc2ccccc23)cc1	-59	-3	103	151*	0.79	3	137*	105	98
COc1ccc(C2c3[nH]c4ccccc4c3CCN2Cc2cccn2-c2ncccn2)cc1C (stereo not drawn)	-38	-1	99	136*	0.89	-12	136*	104	94
O=C(CSc1nnc(-c2ccc3c(c2)OCO3)o1)Nc1ncc(Cl)cc1Cl	0	-5	104	99	1.4	29	/	/	/
CCN(CC)c1ccc(/C=N/NC(=O)c2c[nH]c3ccccc23)cc1	-6	-21	120	104	1.2	17	/	/	/
Cc1ccc2nc(NC(=S)NC(=O)c3cccs3)sc2c1	-62	-23	121	163*	5.5*	243*	171*	126*	132*
COc1cccc(CC(NC(C)=O)C(=O)NC2CCN(S(=O)(=O)c3ccc(C)cc3)CC2)c1OC (stereo not drawn)	1	3	96	102	1.5	6	/	/	/
COCCNc1nnc(SCC(=O)c2c[nH]c3ccccc23)s1	-42	19	84	141*	1	21	136*	104	97
CSc1nc(/C=C2\C=Nc3ccccc32)c(O)n1C	-55	0	100	146*	1.2	9	155*	111	103
CC1CC(C)CN(C(=O)CSCC(=O)Nc2nc(-c3cccs3)cs2)C1 (stereo not drawn)	-44	11	90	136*	1.3	8	126	102	98
Cc1nonc1CC(=O)N1CCc2c([nH]c3ccccc23)C1c1ccccc1F (stereo not drawn)	-50	-11	109	149*	0.99	-8	143*	105	93
CC1=NC(=O)C(N=Nc2ccccc2)N1c1ccccc1 (stereo not drawn)	-71	-30	121	163*	4.4*	51	162*	125*	160*
S=C(Nc1ccc(Cl)cc1)Nc1cccc2cnccc12	-49	9	92	147*	0.99	-16	144*	97	100
Cc1ccc2c(CC(=O)Nc3cccc(S(=O)(=O)N4CCOCC4)c3)coc2c1	8	7	94	100	1	-3	/	/	/
O=C(Nc1cccc(F)c1)NC1(C(=O)N2CCOCC2)CCCCC1	11	3	97	97	1	25	/	/	/
SMILES	STAT3 inh	STAT1 inh	STAT1 act-1	STAT3 act-1	NF-kB expr up	APP 5'UTR act	STAT3 act-2	NFkB act STAT3ct	STAT1 act-2
CCCCCCOC1(c2ccccc2)OC(=O)c2ccccc21 (stereo not drawn)	2	2	98	105	0.84	14	/	/	/
COc1ccc(C2C(C(=O)OCC3CCCO3)=C(C)NC3=C2C(=O)CC(c2ccco2)C3)cc1O (stereo not drawn)	-2	-1	101	106	0.8	6	/	/	/
CCOC(=O)C1=C(C)N(C)C(=S)NC1c1cc(OC)ccc1OC (stereo not drawn)	5	5	94	97	1.1	-5	/	/	/
COc1ccc(N2CCN(c3cc(C)c4ccccc4n3)CC2)cc1	25	11	90	80	1	9	/	/	/
COc1cc(OC)cc(-c2nc3ccccc3s2)c1	-124	-26	124	203*	2.1	65	180*	127*	139*
COC(=O)c1sc(NC(=O)c2ccc(C)o2)nc1C	7	-22	121	93	1.3	70	/	/	/
Cc1oc2c(cc(NS(=O)(=O)c3cccs3)c3ccccc32)c1C(=O)OC(C)C	-60	-1	102	154*	1.1	40	131	107	108
CC(C)OC(=O)c1cccnc1SCc1cc(=O)n2ccccc2n1	-48	3	97	144*	0.9	-12	127	105	104
O=C(CSc1nc2ccccc2[nH]1)N=Nc1c(O)[nH]c2ccccc12	-51	-2	101	145*	0.91	12	142*	108	105
Cc1ccc(S(=O)(=O)NC(C)(C)CSc2nnc(Nc3ccccc3)s2)cc1	10	2	98	95	0.92	-2	/	/	/
CNC(=O)c1ccccc1NC(=O)c1c(O)c2c([nH]c1=O)CCCC2	-16	-6	106	119	0.84	-3	/	/	/
CC(=O)NCCC(=O)N1CCc2c([nH]c3ccccc23)C1c1cccc(C)c1 (stereo not drawn)	-50	-6	104	147*	1.3	26	144*	106	114
COc1cc2c(cc1NC(=O)C(C)Sc1cccc[n+]1[O-])oc1ccccc12 (stereo not drawn)	-43	-18	116	136*	1.8	36	139*	112	115
O=C(Nc1nnc(-c2ccncc2)o1)c1ccc(Br)s1	19	6	96	88	0.98	-4	/	/	/
Cc1ccc(-c2cc(-c3ccccc3[N+](=O)[O-])[nH]n2)c(O)c1	-38	3	98	142*	4*	132	136*	131*	94
